# Hits are enriched below; roughly 3.7% of the tested compounds scored in any of these assays.
# KCNK9 block – KCNK9 potassium channel inhibitors, primary screen, HEK293 cells, thallium flux; AID 488922, 2010; B-score at 10 µM; Potassium channel subfamily K member 9 (Homo sapiens), Q9NPC2; 310,000 compounds, 1.2% hits; FluxOR thallium flux fluorescence; stronger effect = lower value;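 active = ratio B-score over 3 SD below the library mean, with starting fluorescence within 5 SD of its mean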;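 note: negative B-score means less thallium flux so channel inhibition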
# hERG rescue – hERG rescue from dofetilide block, primary screen, cell-based, CHO-hERG, FluxOR thallium flux, dofetilide IC70; activation (rescue from dofetilide block), less the hit threshold, % at 10 µM; Voltage-gated inwardly rectifying potassium channel KCNH2 (Homo sapiens), Q12809; dofetilide IC70 present; AID 1511, 2009; 310,000 compounds, 0.51% hits;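 active = activation above the mean of controls blocked by dofetilide plus 5 SD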;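 note: thallium influx through hERG after potassium depolarization seen as dye fluorescence rise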
# Kir21 inh – inhibitors of mouse Kir2.1 inward-rectifier potassium channel. Inward rectifier potassium channel 2 (Mus musculus), P35561. 310,000 compounds, 0.85% hits. HEK293-Kir2.1, FluxOR thallium flux fluorescence; stronger effect = lower value. B-score at 10 µM;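 active = fluorescence ratio B-score at or below minus 3 SD of library scores, with starting-brightness B-score within 2 SD, cut at about -4.2 in these data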;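 note: channel flux triggered by added potassium and thallium sulfate stimulus; B-score of peak minus minimum fluorescence over baseline after thallium stimulus; more negative B-score means stronger Kir2.1 block with less thallium influx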
# KCNQ1 inh – inhibitors of human KCNQ1 channel, primary screen, cell-based, thallium flux, high-throughput | Potassium voltage-gated channel subfamily KQT member 1 (Homo sapiens), P51787 | CHO-K1 KCNQ1, FluxOR thallium flux fluorescence; stronger effect = higher value | B-score at 10 µM | 310,000 compounds, 1.3% hits | AID 2642, 2010;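 active = compounds whose thallium flux B-score, printed positive for inhibition, exceeds three library SD while starting fluorescence stays within three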;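 note: channel opened by potassium depolarization with thallium stimulus after 20 min compound exposure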
# Target sequence (P51787 whole entry, looked up): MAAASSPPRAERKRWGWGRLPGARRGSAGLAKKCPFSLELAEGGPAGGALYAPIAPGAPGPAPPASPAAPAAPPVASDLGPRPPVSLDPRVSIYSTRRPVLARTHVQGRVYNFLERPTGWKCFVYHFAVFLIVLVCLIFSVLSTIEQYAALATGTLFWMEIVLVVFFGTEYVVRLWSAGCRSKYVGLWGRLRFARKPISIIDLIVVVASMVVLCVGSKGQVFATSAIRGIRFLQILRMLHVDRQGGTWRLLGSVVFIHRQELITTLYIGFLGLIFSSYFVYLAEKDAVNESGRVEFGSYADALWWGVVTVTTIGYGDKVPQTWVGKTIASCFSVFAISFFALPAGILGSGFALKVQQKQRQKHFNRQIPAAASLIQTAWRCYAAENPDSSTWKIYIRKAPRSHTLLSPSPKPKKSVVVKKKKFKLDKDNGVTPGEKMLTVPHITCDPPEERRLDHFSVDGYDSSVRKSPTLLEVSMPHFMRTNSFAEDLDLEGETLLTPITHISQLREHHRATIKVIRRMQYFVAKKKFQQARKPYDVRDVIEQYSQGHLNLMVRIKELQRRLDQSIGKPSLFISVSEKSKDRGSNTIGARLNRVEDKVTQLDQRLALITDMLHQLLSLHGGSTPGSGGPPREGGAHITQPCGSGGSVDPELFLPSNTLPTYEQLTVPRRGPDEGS
# KCNQ1 act – potentiators or activators of KCNQ1 channel, primary screen, cell-based, thallium flux, high-throughput; CHO-K1 KCNQ1, thallium flux FluxOR fluorescence; stronger effect = higher value; 310,000 compounds, 0.35% hits; Potassium voltage-gated channel subfamily KQT member 1 (Homo sapiens), P51787; B-score at 10 µM; AID 2648, 2010;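 active = fluorescence ratio B-score, a plate-corrected score, at least three library SD, with initial intensity B-score within 5 SD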
#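 Assay system: CHO-K1 cells stably expressing KCNQ1. Medium: assay buffer for compound exposure, DMSO matched across wells. Timing: 37 °C overnight plating, 90-min dark dye load, 20-min compound pretreatment. Signal: kinetic FluxOR fluorescence, 10 s baseline plus 110 s post-stimulus.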
# KCNK3 inh – human KCNK3 channel inhibitors, primary screen, CHO cells, FluxOR thallium flux, B-score; Potassium channel subfamily K member 3 (Homo sapiens), O14649; FluxOR fluorescence; stronger effect = lower value; B-score at 10 µM; 340,000 compounds, 0.84% hits;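 active = B-score under library mean minus 4 SD, starting fluorescence ratio at most library mean plus 5 SD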;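 note: more negative B-score means stronger inhibition of thallium flux through KCNK3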
# * hit, by the source's call; i = inactive; . = no result shown.
SMILES,KCNK9 block,hERG rescue,Kir21 inh,KCNQ1 inh,KCNQ1 act,KCNK3 inh
Cc1cc(Cn2nc(C(=O)NCc3cccc(C(F)(F)F)c3)cc2-c2ccccc2)on1,.,.,.,.,.,-9.7*
O=C(NC(=S)NCc1cccnc1)c1cc(Br)ccc1Cl,i,-7,0.22,i,i,i
COc1ccc2sc(C)[n+](C)c2c1,i,4.6*,0.02,i,i,i
O=C(O)C(Cc1ccccc1)N1C(=O)/C(=C/c2cccnc2)SC1=S (stereo unspecified),i,-8,-0.04,i,i,i
CCCCn1c(NCc2ccccc2NS(=O)(=O)c2ccc(C)cc2)nc2ccccc21,-7.1*,-2,-3.1,7*,i,i
CCOC(=O)c1c(C)[nH]c(C)c1C(=O)COC(=O)c1cc2ccccc2cc1OC,-7.7*,-8,-2.8,i,i,i
COC(=O)c1c(NC(=O)CCNCc2ccco2)sc2c1CCC2,i,-10,-8.1*,i,i,i
O=C1ON=C(c2ccccc2)/C1=C/c1ccc(O)c(O)c1,i,-16,-5.2*,i,i,i
CCCCn1nc(C(=O)N2CCN(S(=O)(=O)c3ccccc3)CC2)c2ccccc2c1=O,i,-11,1.8,i,i,i
CC1(C)CC(=O)/C(=C(/O)Cc2ccccc2)C(=NCCc2ccccc2)C1,i,-14,-4.3*,i,i,i
c1cc2ccc3ccc(CN4CCOCC4)c4ccc(c1)c2c34,i,-8,0.31,i,i,i
O=C(Nc1ccc(NC(=O)C2CCCCC2)nc1)c1cccs1,i,-11,-0.61,i,i,i
Cc1c(C)n(Cc2ccc(F)cc2)c2ccc(C(=O)N3CCN(c4ccccn4)CC3)cc12,i,-9,0.03,6*,i,i
CCCCN(C)C(=S)Nc1ccsc1C(=O)OC,i,-14,-2,i,i,i
C=CCn1c(O)c(N=NC(=O)OCC)c2ccccc21,i,-7,-0.01,i,i,i
CCn1c(=O)c(C(C)=O)nc2ccccc21,i,-5,0.2,i,i,i
CCCN(CCC)C1=N/C(=C\c2ccco2)C(=O)N1c1ccccc1,-7.7*,-5,-2.1,i,i,i
Cc1ccc2c(c1)sc1nc(=O)ccn12,i,6.7*,-0.47,i,i,i
CC(C)N1CCSC1=S,.,.,.,.,.,i
Cc1cc(C)c(NS(=O)(=O)c2cccc3cccnc23)c(C)c1,i,-10,-4.4*,i,i,i
O=C(N/N=C/c1ccc(OC(F)F)cc1)C1=COCCO1,i,16*,-2.2,i,i,i
CC(C)(C)OC(=O)NN=C(c1ccc(O)cc1)c1ccc(O)cc1,i,-3,-0.21,i,i,i
CCN(C(=O)c1cc2c(=O)[nH]c3ccc(C)cc3c2s1)c1ccccc1F,i,9.2*,0.76,i,26*,i
CCOc1ccc(-c2cc(C(=O)OC)[nH]n2)cc1,i,9.4*,0.34,i,i,i
CCOc1c(OC(C)=O)ccc(/C=C2\N=C(SCC)SC2=O)c1[N+](=O)[O-],i,-25,2,9*,i,i
Cc1ccc(C)c(N2CCN(C(=O)c3ccc(Cn4c(=O)[nH]c5ccccc5c4=O)cc3)CC2)c1,i,-12,-0.8,i,i,i
Cc1ccc(OCCCn2ccnc2)cc1C,i,-7,0.15,i,i,i
